Measurements as given in BindingDB's records for doi:10.1021/jm030003x (University of Alabama At Birmingham, 2003).

Target: T1, NH(3)-dependent NAD(+) synthetase (Bacillus subtilis (strain 168), UniProt P08164)
T1 sequence (P08164 whole entry): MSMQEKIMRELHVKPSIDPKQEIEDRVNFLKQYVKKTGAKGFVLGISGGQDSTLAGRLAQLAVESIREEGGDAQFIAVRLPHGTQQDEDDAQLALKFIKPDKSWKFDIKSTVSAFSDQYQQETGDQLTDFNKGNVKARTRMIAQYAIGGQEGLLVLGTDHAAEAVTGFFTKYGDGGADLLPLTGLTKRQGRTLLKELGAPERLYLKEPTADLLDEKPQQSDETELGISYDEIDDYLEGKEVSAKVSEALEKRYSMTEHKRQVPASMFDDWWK
Test: Inhibitory activity against Bacillus subtilis NAD synthetase
Method in brief: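 Purified recombinant B. subtilis NAD synthetase, 2.0 µg/mL. Coupled assay: the NAD formed is converted to NADH by yeast alcohol dehydrogenase (40 µg/mL) with 1% EtOH. Buffer is 58.5 mM HEPES pH 8.5 with NH4Cl, KCl, MgCl2, 0.1 mM NaAD, 0.2 mM ATP, 0.3% BOG and 2.5% DMSO. ATP starts the reaction, which runs 10 min and is stopped with guanidine·HCl. Read A340 and fluorescence 460 nm minus pre-ATP background. IC50 from % inhibition at six concentrations.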

For `CN[C@@H]1[C@@H](O)[C@@H](O[C@@H]2[C@@H](O)[C@H](O[C@H]3O[C@H]([C@@H](C)NC)CC[C@H]3N)[C@@H](N)C[C@H]2N)OC[C@]1(C)O` [GENTAMICIN], the IC50 was greater than 1 µM.
